Test results published in ChEMBL document CHEMBL4680238, “Novel octapeptide-DTX prodrugs targeting MMP-7 as effective agents for the treatment of colorectal cancer with lower systemic toxicity” (Eur J Med Chem, 2020).

Assays:
[1] = Drug uptake in BALB/c nude mouse xenografted with human HCT-116 cells assessed as drug level in heart at 5 mg/kg, iv measured up to 24 hrs by LC-MS/MS analysis; format: ADME, organism-based; conditions: in vivo
Procedure, shortened: (§1)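 Male BALB/c nude mice bearing s.c. HCT116 tumours (200-300 mm3), 20 per group. Single tail-vein dose of 5 mg/kg. Five mice per group killed at 0.5, 4, 8 and 24 h and heart-perfused with PBS. Tissues homogenized in saline (4 µL/mg) and precipitated with methanol containing paclitaxel internal standard. Prodrug, released DTX and free DTX measured by LC-MS/MS.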

HEK293 = assay: Cytotoxicity against HEK293 cells assessed as reduction in cell viability after 48 hrs by MTT assay; format: cell-based; conditions: Homo sapiens, HEK293, 48 h
Procedure, shortened: (§2)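 Cells seeded at 5000/well and precultured 1 day. HCT116 grown in McCoy's 5A + 10% FBS; SW620 and HEK293 in DMEM + 10% FBS; CCD18Co in DMEM + 15% FBS. Compounds from 0.1 M DMSO stocks were tested at 10^-10 to 10^-4 mol/L in sixplicate: HCT116 and HEK293 for 48 h, SW620 and CCD18Co for 72 h, at 37 °C, 5% CO2. MTT (5 mg/mL) added for 4 h, then A570 read; IC50 estimated.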

CCD-18Co = assay: Cytotoxicity against human CCD-18Co cells assessed as reduction in cell viability after 72 hrs by MTT assay; format: cell-based; procedure, shortened: as §2
[2] = Half life in Sprague-Dawley rat at 5 mg/kg, iv measured up to 72 hrs by LC-MS/MS analysis; format: ADME, organism-based; conditions: in vivo
Procedure, shortened: (§3)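 Male SD rats (180-200 g), fasted 12 h with free water, n = 3 per group. Single tail-vein dose of 5 mg/kg in 0.5% DMSO/5% castor oil/5% ethanol/89.5% saline. Retro-orbital blood drawn 0.083-72 h with heparin. Plasma protein-precipitated with methanol containing paclitaxel internal standard, then analysed by LC-MS/MS. Parameters from non-compartmental analysis, mean ± SD. For the DTX group, parameters were calculated after converting dose to the molar equivalent of the prodrug.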

[3] = Drug uptake in BALB/c nude mouse xenografted with human HCT-116 cells assessed as drug level in kidney at 5 mg/kg, iv measured up to 24 hrs by LC-MS/MS analysis; format: ADME, organism-based; conditions: in vivo; procedure, shortened: as §1
[4] = Drug uptake in BALB/c nude mouse xenografted with human HCT-116 cells assessed as drug level in spleen at 5 mg/kg, iv measured up to 24 hrs by LC-MS/MS analysis; format: ADME, organism-based; conditions: in vivo; procedure, shortened: as §1
[5] = Toxicity in ip dosed Kunming mouse measured for 14 days; format: organism-based; conditions: in vivo, time 14 day
Procedure, shortened: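 Healthy Kunming mice of both sexes, 20 ± 2 g, randomised into 5 groups of 10 matched for weight and size. Compound given once intraperitoneally at 400, 300, 250 or 150 mg/kg in formulation solvent (0.5% DMSO, 5% castor oil, 5% ethanol, 89.5% saline), 0.1 mL per 10 g; vehicle controls received solvent. Deaths recorded daily for 14 days; LD50 by Bliss method.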

SW-620 = assay: Cytotoxicity against human SW-620 cells assessed as reduction in cell viability after 72 hrs by MTT assay; format: functional, cell-based; conditions: SW-620, 72 h; procedure, shortened: as §2
[6] = Toxicity in BALB/c nude mouse xenografted with human HCT-116 cells assessed as concentrated nucleus in liver at 5 mg/kg, ip administered once for every 7 days for 14 days by H and E staining based assay; format: organism-based; conditions: in vivo, 336 h, time 14 day
Procedure, shortened: (§4)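 At the end of the 14-day ip xenograft study (HCT116, BALB/c nude), heart and liver were collected from vehicle and molar-equivalent dose groups. Tissues fixed in 10% formalin in PBS and stained with H&E. Liver examined at 400×, heart at 100×.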

[7] = AUC (0 to infinity) in Sprague-Dawley rat at 5 mg/kg, iv measured up to 72 hrs by LC-MS/MS analysis; format: ADME, organism-based; parameters: route intravenous, dose 5 mg/kg, time <=72; conditions: in vivo, 72 h; procedure, shortened: as §3
[8] = Toxicity in BALB/c nude mouse xenografted with human HCT-116 cells assessed as reduction in body weight at 5 mg/kg, ip administered once for every 7 days for 14 days relative to control; format: organism-based; parameters: scale not given: the % may be the effect or the level left; conditions: in vivo, 336 h, time 14 day
Procedure, shortened: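 HCT116 s.c. xenografts in male BALB/c nude mice, n = 6 per group. Dosing was ip once every 7 days for 2 weeks in DMSO/castor oil/ethanol/saline; vehicle controls got solvent. Body weight recorded every other day or every three days. Weight loss taken at day 14. Mean ± SD.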

[9] = MRT (0 to infinity) in Sprague-Dawley rat at 5 mg/kg, iv measured up to 72 hrs by LC-MS/MS analysis; format: ADME, organism-based; conditions: in vivo; procedure, shortened: as §3
[10] = AUC (0 to t) in Sprague-Dawley rat at 5 mg/kg, iv measured up to 72 hrs by LC-MS/MS analysis; format: ADME, organism-based; parameters: route intravenous, dose 5 mg/kg, time <=72; conditions: in vivo; procedure, shortened: as §3
[11] = Toxicity in BALB/c nude mouse xenografted with human HCT-116 cells assessed as inflammatory cell invasion in heart at 5 mg/kg, ip administered once for every 7 days for 14 days by H and E staining based assay; format: organism-based; conditions: in vivo, 336 h, time 14 day; procedure, shortened: as §4
[12] = Apparent volume of distribution in Sprague-Dawley rat at 5 mg/kg, iv measured up to 72 hrs by LC-MS/MS analysis; format: ADME, organism-based; conditions: in vivo, read-out: Vz; procedure, shortened: as §3
[13] = Drug uptake in BALB/c nude mouse xenografted with human HCT-116 cells assessed as drug level in lung at 5 mg/kg, iv measured up to 24 hrs by LC-MS/MS analysis; format: ADME, organism-based; conditions: in vivo; procedure, shortened: as §1
HCT-116 [14] = assay: Antitumour activity against human HCT-116 cells xenografted in BALB/c nude mouse assessed as tumour growth inhibition at 5 mg/kg, ip administered once for every 7 days for 14 days relative to control; format: functional; conditions: HCT-116, ip, 336 h, time 14 day, read-out: TGI
Procedure, shortened: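 Male BALB/c nude mice received s.c. HCT116 cells (2 × 10^6 in 0.2 mL PBS). Once tumours reached 100-200 mm3, mice were randomized into groups of six. Dosing was ip, 0.1 mL/10 g, once every 7 days, in DMSO 0.5%/castor oil 5%/ethanol 5%/saline 89.5%; vehicle controls got solvent. Caliper volume V = L×W²×0.52 read every 2-3 days. Tumours excised and weighed on day 14.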

HCT-116 [15] = assay: Cytotoxicity against human HCT-116 cells assessed as reduction in cell viability after 48 hrs by MTT assay; format: functional, cell-based; conditions: HCT-116, 48 h; procedure, shortened: as §2
[16] = Toxicity in BALB/c nude mouse xenografted with human HCT-116 cells assessed as disordered myocardial fiber in heart at 5 mg/kg, ip administered once for every 7 days for 14 days by H and E staining based assay; format: organism-based; conditions: in vivo, 336 h, time 14 day; procedure, shortened: as §4
[17] = Drug uptake in BALB/c nude mouse xenografted with human HCT-116 cells assessed as drug level in liver at 5 mg/kg, iv measured up to 24 hrs by LC-MS/MS analysis; format: ADME, organism-based; conditions: in vivo; procedure, shortened: as §1
[18] = Apparent clearance in Sprague-Dawley rat at 5 mg/kg, iv measured up to 72 hrs by LC-MS/MS analysis; format: ADME, organism-based; conditions: in vivo, 5 mg/kg, 72 h; procedure, shortened: as §3
[19] = Drug uptake in BALB/c nude mouse xenografted with human HCT-116 cells assessed as drug level in tumour at 5 mg/kg, iv measured up to 24 hrs by LC-MS/MS analysis; format: ADME, organism-based, Neoplasm; conditions: in vivo; procedure, shortened: as §1
[20] = Toxicity in BALB/c nude mouse xenografted with human HCT-116 cells assessed as necrosis in liver at 5 mg/kg, ip administered once for every 7 days for 14 days by H and E staining based assay; format: organism-based; conditions: in vivo, 336 h, time 14 day; procedure, shortened: as §4

Structure (SMILES)	IC50 (HEK293) [µM]	IC50 (CCD-18Co) [µM]	IC50 (SW-620) [nM]	Activity [8] [%]	Activity [11]	inhibition in vivo at 5 mg/kg (HCT-116 [14]) [%]	IC50 (HCT-116 [15]) [nM]	Activity [16]	further results
CC(=O)O[C@@]12CO[C@@H]1C[C@H](O)[C@@]1(C)C(=O)[C@H](O)C3=C(C)[C@@H](OC(=O)[C@H](O)[C@@H](NC(=O)OC(C)(C)C)c4ccccc4)C[C@@](O)([C@@H](OC(=O)c4ccccc4)[C@H]21)C3(C)C [DOCETAXEL ANHYDROUS]	19.7	117	20	13	Toxic	42.7	3.5	Toxic	Drug uptake [1]: Active; half-life [2]: 345 min; Drug uptake [3]: Active; Drug uptake [4]: Active; LD50 at 336 h [5]: 74.1 mg/kg; Activity [6]: Toxic; AUC [7]: 867 µg·h/L; MRT inf [9]: 3.76 h; AUC(0-t) at 72 h [10]: 930 ng·h/mL; Vd [12]: 22.6 L/kg; Drug uptake [13]: Active; Drug uptake [17]: Active; CL(app) [18]: 2.76 L/h/kg; Drug uptake [19]: Active
CC(=O)O[C@@]12CO[C@@H]1C[C@H](O)[C@@]1(C)C(=O)[C@H](O)C3=C(C)[C@@H](OC(=O)[C@H](O)[C@@H](NC(=O)OC(C)(C)C(F)(F)F)c4ccccc4)C[C@@](O)([C@@H](OC(=O)c4cccc(F)c4)[C@H]21)C3(C)C	0.36	17.1	280	9.5	Toxic	41.9	0.1	Toxic	Activity [20]: Toxic
